This is a sample that favours compounds with a hit; in the whole collection about 2.2% have one here.
RBBP9 inh: inhibitors of human serine hydrolase RBBP9; recombinant RBBP9, FP-Rh probe fluorescence polarization; AID 1515; O75884; inhibition, % at 7.94 µM; 220,000 tested, 0.2% active;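 active = inhibition above the campaign mean of all tested compounds plus 3 SD, cut at about 14% in these data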;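 also: plate controls were DMSO wells with RBBP9 for no effect and wells lacking RBBP9 protein for full effect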
Target sequence (O75884 whole entry, looked up): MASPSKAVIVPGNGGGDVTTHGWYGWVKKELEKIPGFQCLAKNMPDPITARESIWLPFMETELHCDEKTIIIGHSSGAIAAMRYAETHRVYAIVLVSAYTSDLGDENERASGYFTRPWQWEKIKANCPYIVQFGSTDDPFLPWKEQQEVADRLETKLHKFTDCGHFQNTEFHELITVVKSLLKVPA
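Test system: recombinant human RBBP9. Quantity: 2.5 µM RBBP9 dispensing solution, before mixing. Detection: FP readout at 525/598 nm. Reagent: Serine-hydrolase probe FP-Rh, 375 nM pre-mixing. Measure: % inhibition. Control set: DMSO-treated enzyme wells and wells lacking RBBP9. Buffer or medium: Tris-NaCl-Pluronic buffer, pH 8.0. Times: preincubation 30 min plus labeling 45 min at 25 °C.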
Hsp70 act: switches on Hsp70 transcription. HeLa Hsp70 promoter luciferase reporter, luminescence; scaled: vehicle 0, proteasome-inhibitor control 100%. 200,000 tested, 0.04% active. activation, % at 10 µM. AID 1203;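 active = activation above the mean across all tested compounds plus 3 SD, cutoff set per campaign, cut at about 5.5% in these data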;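 also: 100% = MG132 at 30 µM as the positive control and 0% = DMSO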
Wee1 stabilizer: inhibitors of human Wee1 degradation; P30291; HeLa Luc-Wee1K328M stability, luciferase luminescence; 100% = proteasome inhibitor MG132 effect; reporter increase, % at 5 µM; 220,000 tested, 1.2% active; AID 1321;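 active = activation above the mean of all tested compounds plus 3 SD, set per screening run, cut at about 8.8% in these data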;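 also: cells exposed to compound for 20 h before luminescence read; 0% = DMSO alone and 100% = MG132 at 30 µM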
MDM2 E3 inh: blocks human Mdm2 ubiquitin ligase activity | Q00987 | cell-based MDM2 ubiquitination luciferase reporter, 2 h; 0 = plate control, 100 = twice control, blank-subtracted | signal enhancement, % at 5 µM | 210,000 tested, 0.11% active;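 active = signal enhancement of 30% or more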;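 also: luminescence tracks abundance of the self-degrading MDM2-luciferase fusion protein; higher signal means inhibition of MDM2 E3 ligase activity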
Target sequence (Q00987 whole entry, looked up, the tested form may be a part): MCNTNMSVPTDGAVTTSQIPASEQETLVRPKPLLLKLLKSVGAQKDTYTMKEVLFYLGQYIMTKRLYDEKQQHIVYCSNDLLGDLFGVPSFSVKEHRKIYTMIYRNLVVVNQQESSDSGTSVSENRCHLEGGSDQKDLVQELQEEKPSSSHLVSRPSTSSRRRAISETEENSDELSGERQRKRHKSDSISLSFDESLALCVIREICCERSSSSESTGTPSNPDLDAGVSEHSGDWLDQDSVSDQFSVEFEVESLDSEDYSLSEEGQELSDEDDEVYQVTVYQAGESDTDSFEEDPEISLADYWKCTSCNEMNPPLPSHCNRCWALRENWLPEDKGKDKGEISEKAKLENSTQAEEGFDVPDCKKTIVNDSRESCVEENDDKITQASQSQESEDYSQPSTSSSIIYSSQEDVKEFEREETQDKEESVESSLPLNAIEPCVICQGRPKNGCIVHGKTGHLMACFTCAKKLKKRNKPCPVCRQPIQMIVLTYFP
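Assay system: stable mammalian line carrying autodegrading MDM2–luciferase fusion reporter; amount: 2000 cells seeded into each well; buffer or medium: DMEM; benchmarks: plate control and blank wells; signal: luciferase luminescence; timing: 2 h compound exposure at 37 °C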
Insulin prom up: MIN6 insulin promoter up-regulation; MIN6 insulin promoter-GFP reporter, high-content imaging; active compounds read high; z-score at 5 µM; 190,000 tested, 0.3% active; AID 1625;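 active = z-score above 3 at 5 µM with at least 500 cells counted in the well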
INS promoter inh: TRM-6 insulin promoter activity inhibition; AID 1273; inhibition, % at 2 µM; TRM-6 cells, insulin promoter-eGFP reporter, imaging; reporter expression induced with tamoxifen; 130,000 tested, 0.9% active;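 active = inhibition above the mean plus 3 SD, with well images judged a real hit on visual review, cut at about 60% in these data, passing the limit was not always enough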
* hit, by the source's call; . = no result given.

SMILES | RBBP9 inh | Hsp70 act | Wee1 stabilizer | MDM2 E3 inh | Insulin prom up | INS promoter inh
O=C(NNC(=S)NC(=O)c1ccco1)c1ccc(F)cc1 | -2 | . | 10* | -4 | -0.39 | .
COc1cccc2cc(C(C)OC(=O)Nc3ccc(C)cc3)oc12 (stereo not given) | -12 | 0 | 9.1* | -10 | -0.27 | 45
O=[N+]([O-])c1ccc(N2N=C(c3ccco3)CC2c2ccccc2)cc1 (stereo not given) | -5 | 0 | -3 | 4 | . | -106
CC(=O)Nc1ccc(NC(=O)C2CCCN(c3ncccn3)C2)cc1 (stereo not given) | -6 | 0 | -2 | . | -0.06 | -3
CCOc1ccc(-n2c(SCC(=O)NC(C)CC)nc3n[nH]c(C)c3c2=N)cc1 (stereo not given) | -6 | 0 | -1 | 3 | 3* | .
NC(=O)C(c1ccc(Cl)cc1)c1ccc(Sc2ccc(Cl)cc2)nn1 (stereo not given) | -1 | 0 | 1 | -9 | 0.77 | 32
N#Cc1nc(Cc2cccc3ccccc23)oc1NCCCN1CCOCC1 | -6 | 0 | -2 | -8 | -1.1 | .
O=C(/C=C/c1cn(CC(O)CN2CCCCCC2)c2ccccc12)c1cccs1 (stereo not given) | -6 | 0 | -2 | -4 | . | -117
COCCn1c(=S)[nH]c2cc(C(=O)N3CCc4ccccc43)ccc2c1=O | -3 | 0 | 11* | -7 | -0.45 | .
COC(Cn1c2c(c3cc(C)ccc31)CCCC2NCc1ccccc1)OC (stereo not given) | 3 | . | 2 | 5 | 0.07 | .
COc1cccc2cc(C(=O)Oc3ccc(NC(C)=O)cc3)c(=O)oc12 | -5 | 0 | 0 | -2 | 0.43 | .
O=C1C(=Nc2cccc(Cl)c2)CC(c2ccc(Cl)cc2)N1c1cccc(Cl)c1 (stereo not given) | -5 | . | 7 | -2 | -1.2 | .
CCOC(=O)N1CCN(C(=O)c2ccc(N(Cc3ccc(C)cc3)S(C)(=O)=O)cc2)CC1 | -5 | 0 | 4 | -11 | -0.06 | -50
CC(=O)c1ccc(Nc2cc(C)nc3c(C)cccc23)cc1 | -7 | 0 | 10* | 1 | 0.51 | .
CCOc1ccc2nc(SCC(=O)NC(=O)C(C)C)sc2c1 | -9 | 0 | 2 | -2 | -0.23 | 100*
Cn1cc(-c2nnc(-c3ccccc3)o2)c2ccccc21 | -8 | 0 | 10* | -43 | 1.9 | -22
COc1cc(OC)cc(C(=O)Nn2c(C)nc3ccccc3c2=O)c1 | 6 | 0 | -3 | -16 | 1.2 | .
CCn1ccnc1[C@@H]1C[C@H]2CN(Cc3cccc(Cl)c3)C(=O)[C@]23CCCN13 | -3 | 0 | 2 | -12 | 0.16 | .
COc1ccccc1CNc1cc(C)ccc1C | -8 | 0 | 9.5* | -8 | 0.29 | 21
COc1cc(/C=N/Nc2nc(C)nc3c2cnn3-c2ccccc2)ccc1O | -2 | 0 | 0 | -89 | -1.7 | .
CCOc1ccccc1NC(=O)Nc1ccc(CC#N)cc1 | -9 | . | 10* | 4 | -0.19 | .
O=C1C=C(c2ccccc2)OC(=O)C1C(=O)c1ccccc1 (stereo not given) | -11 | 0 | 0 | -8 | -0.02 | 60
COc1c(F)c(F)c(C(=O)Nc2ccc(-c3nc4ccccc4[nH]3)cc2)c(F)c1F | -5 | 0 | 10.0* | -12 | 0.02 | .
Cc1cc(C(F)F)n2nc(C(=O)Nc3ccc(S(=O)(=O)N4CCCCCC4)cc3)nc2n1 | -1 | 0 | 0 | 2 | . | 100*
CCCCN(C(=S)NC(=O)c1cc(OC)c(OC)c(OC)c1)c1c(N)n(Cc2ccccc2)c(=O)[nH]c1=O | 8 | 0 | 4 | 0 | . | 18
SMILES | RBBP9 inh | Hsp70 act | Wee1 stabilizer | MDM2 E3 inh | Insulin prom up | INS promoter inh
N#Cc1ccccc1NC(=O)CSC1=Nc2ccccc2C2CC=NN12 (stereo not given) | -2 | 0 | 9.4* | -8 | 0.49 | -14
O=C(N/N=C/c1coc2ccccc2c1=O)c1cn(-c2ccccc2)nc1-c1ccccc1 | -11 | 0 | 10.0* | -1 | -0.25 | .
O=C(N/N=C/c1coc2ccccc2c1=O)c1ccccc1 | -6 | 1 | 0 | -13 | -0.73 | .
CCC(C)/C(C)=N/NC(=O)c1ccc(CSc2nc3ccccc3s2)cc1 (stereo not given) | -11 | 0 | 3 | 2 | 0.23 | 100*
CC(C)N1CC(C(=O)Nc2nc3ccccc3s2)CC1=O (stereo not given) | 2 | 0 | -1 | -5 | . | 75*
Nc1nc(CN2CCCCCC2)nc(Nc2ccccc2)n1 | 2 | 0 | -1 | 8 | -0.62 | 89*
CCSc1c(-c2ccccc2)nc2c(C)cccc2c1C(=O)O | -5 | 0 | 0 | -3 | 0.4 | 23
Cc1cccc(NCC(=O)N/N=C\c2c[nH]c3ccccc23)c1 | -5 | 0 | 2 | -23 | . | 10
COc1ccccc1CNC(=S)Nc1cc(C)ccc1C | 3 | 0 | -2 | -1 | -0.55 | .
Cc1ccc(NC(=O)COC(=O)Cc2csc(-c3ccc(Cl)cc3)n2)cc1C | 5 | 0 | 15* | -27 | 0.11 | -13
Cc1ccc2[nH]c(-c3ccccc3)c(CN(C)C)c(=O)c2c1 | -6 | 0 | -2 | 0 | 4.2* | -17
COc1ccc(NC(=O)Nc2sc(=S)n(C)c2C)cc1 | -2 | 0 | 12* | -14 | . | .
CCOC(=O)C1C(=O)N(C(=O)c2cncc(Br)c2)CC1c1ccccc1 (stereo not given) | -1 | 0 | 1 | -10 | 0.81 | .
COc1ccc2nc(N3CCCC3)c(C#N)cc2c1 | -13 | 0 | 8.9* | -3 | -0.97 | .
O=C(NCc1ccc(F)cc1)C1CCCN(S(=O)(=O)c2cccnc2)C1 (stereo not given) | -3 | 0 | -2 | -9 | 3.5* | .
CC(=O)Nc1cccc(NC(=S)Nc2ccc(F)cc2F)c1 | -1 | 0 | 2 | 16 | . | -15
CCc1c(-c2ccccc2)[n+](=O)c2c(n1[O-])CCC2 | -5 | . | -1 | -13 | -0.22 | .
Cc1cc(NC(=O)c2ccc3c(c2)OCO3)no1 | 6 | 0 | -2 | -17 | -1.1 | 85*
CN(C)S(=O)(=O)c1ccc(C(=O)OCC(=O)c2ccc(OC(F)F)cc2OC(F)F)cc1 | 1 | 0 | 1 | -14 | -0.3 | 16
CN(Cc1ccccc1)CC(O)COc1ccc(CNCCCOc2cccnc2)cc1 (stereo not given) | -5 | 0 | 8.9* | -9 | -0.05 | .
O=C(NC1(C(F)(F)F)NC(=O)N(c2ccc(F)c(Cl)c2)C1=O)c1ccncc1 (stereo not given) | -7 | 0 | -1 | -12 | 4.5* | 27
CN(C)S(=O)(=O)c1ccccc1N=C=S | 16* | . | -2 | -3 | 0.42 | .
N=c1sccn1CC(=O)NC(=O)NC1CCCC1 | -5 | 0 | 4 | 7 | . | 88*
CCN(C(=O)CSc1nc2ccccc2c(=O)n1-c1cccc(C)c1)C1CCS(=O)(=O)C1 (stereo not given) | -6 | 0 | -3 | 63* | -0.19 | .
CC(C)OC(=O)c1c(NC(=O)CCC(=O)O)sc2c1CCCCC2 | -5 | 0 | 4 | -4 | -0.59 | 67*
CCCn1c(C)cc(C(=O)COc2ccc(-c3nnco3)cc2)c1C | 0 | 0 | -1 | -6 | -0.57 | 0

Screening results from PubChem BioAssay.
